Experimental data as given in ChEMBL document CHEMBL1124127, “Central dopaminergic and 5-hydroxytryptaminergic effects of C3-methylated derivatives of 8-hydroxy-2-(di-n-propylamino)tetralin” (J Med Chem, 1988).

What was measured:
[1] = biological target: T1, 5-hydroxytryptamine receptor 1A (Rattus norvegicus, UniProt P19327); assay: Inhibitory activity tested in vitro at 5-hydroxytryptamine 1A receptor binding site in rat
T1 sequence (P19327 whole entry): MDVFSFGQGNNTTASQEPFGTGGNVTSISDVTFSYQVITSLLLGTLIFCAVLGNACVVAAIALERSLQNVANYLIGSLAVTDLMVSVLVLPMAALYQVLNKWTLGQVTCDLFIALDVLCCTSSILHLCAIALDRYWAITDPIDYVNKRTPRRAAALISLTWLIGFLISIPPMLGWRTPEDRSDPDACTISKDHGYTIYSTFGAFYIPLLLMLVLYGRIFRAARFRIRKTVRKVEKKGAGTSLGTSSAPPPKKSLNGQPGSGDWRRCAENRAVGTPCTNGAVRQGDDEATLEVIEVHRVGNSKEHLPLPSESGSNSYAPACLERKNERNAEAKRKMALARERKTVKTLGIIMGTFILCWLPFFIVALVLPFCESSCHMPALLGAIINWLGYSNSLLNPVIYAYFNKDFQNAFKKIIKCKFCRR
Procedure, shortened: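 Competition binding used rat brain membranes washed in 50 mM Tris-HCl pH 7.4, preincubated 10 min at 37 °C to remove 5-HT, and used at 10 mg wet tissue/mL. Assay: 1 nM [3H]-8-OH-DPAT, 3 mM CaCl2, 100 µM pargyline, 15 min at 37 °C, then filtration on PEI-treated filters. Nonspecific binding was set with 10 µM 5-HT. IC50 came from four-parameter logistic regression, mean ± SEM of N experiments.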

Rattus norvegicus [2] = assay: Effect on in vivo accumulation of DOPA was measured in rat limbic system at 59(Micromol/kg) dose; assay type: functional
Procedure, shortened: (§1)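 Rats not pretreated with reserpine received test drug (hydrochloride or hydrobromide salt) sc in the neck region 60 min before death. NSD 1015 decarboxylase inhibitor (100 mg/kg, i.e., 573 μmol/kg, ip) was given 30 min before decapitation. Brain was dissected on ice. Tissue was homogenized in 0.1 M perchloric acid with α-methyl-DOPA internal standard. Analytes were quantified by ion-pair reversed-phase HPLC-electrochemical detection. Values are means ± SEM, n = 3-7 per treated group.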

Rattus norvegicus [3] = assay: Effect on in vivo accumulation of DOPA was measured in rat corpus striatum at 59(Micromol/kg) dose; assay type: functional; procedure, shortened: as §1
Rattus norvegicus [4] = assay: Effect on in vivo accumulation of dopamine(DA) was measured in rat limbic system at 59(Micromol/kg) dose; assay type: functional
Procedure, shortened: (§2)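 Non-reserpinized rats got the test drug sc in the neck (5 mL/kg) 60 min before death, and NSD 1015 (573 µmol/kg ip) 30 min before death. After decapitation, the limbic system was dissected on ice, frozen and homogenized in 0.1 M perchloric acid with α-methyl-DOPA internal standard. DA was measured by ion-pair reversed-phase HPLC with electrochemical detection. Data are mean ± SEM (controls n=17-19, treated 3-7), analysed by ANOVA/Dunnett.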

Rattus norvegicus [5] = assay: Effect on in vivo accumulation of 5-HTP was measured in rat corpus striatum at 59(umol/kg) dose; assay type: functional; procedure, shortened: as §1
Rattus norvegicus [6] = assay: Effect on in vivo accumulation of […] was measured in rat corpus striatum at 59(Micromol/kg) dose; assay type: functional; procedure, shortened: as §1
Rattus norvegicus [7] = assay: Effect on in vivo accumulation of 5-HTP was measured in rat limbic system at 59(Micromol/kg) dose; assay type: functional; procedure, shortened: as §1
Rattus norvegicus [8] = assay: Effect on in vivo accumulation of dopamine(DA) was measured in rat limbic system at 5.9 (umol/kg) dose; assay type: functional; procedure, shortened: as §2
Rattus norvegicus [9] = assay: Effect on in vivo accumulation of […] was measured in rat corpus striatum at 5.9 (umol/kg) dose; assay type: functional; procedure, shortened: as §1
Rattus norvegicus [10] = assay: Effect on in vivo accumulation of DOPA was measured in rat limbic system at 5.9 (umol/kg) dose; assay type: functional; procedure, shortened: as §1
Rattus norvegicus [11] = assay: Effect on in vivo accumulation of DOPA was measured in rat corpus striatum at 5.9 (umol/kg) dose; assay type: functional; procedure, shortened: as §1
Rattus norvegicus [12] = assay: Effect on in vivo accumulation of 5-HTP was measured in rat limbic system at 5.9 (umol/kg) dose; assay type: functional; procedure, shortened: as §1
Rattus norvegicus [13] = assay: Effect on in vivo accumulation of 5-HTP was measured in rat corpus striatum at 5.9(umol/kg) dose; assay type: functional; procedure, shortened: as §1
Rattus norvegicus [14] = assay: Effect on in vivo accumulation of 5-HTP was measured in rat limbic system at 50(Micromol/kg) dose; assay type: functional; procedure, shortened: as §1
Rattus norvegicus [15] = assay: Effect on in vivo accumulation of DOPA was measured in rat corpus striatum at 50(Micromol/kg) dose; assay type: functional; procedure, shortened: as §1
Rattus norvegicus [16] = assay: Effect on in vivo accumulation of DOPA was measured in rat limbic system at 50(Micromol/kg) dose; assay type: functional; procedure, shortened: as §1
Rattus norvegicus [17] = assay: Effect on in vivo accumulation of dopamine(DA) was measured in rat limbic system at 50(Micromol/kg) dose; assay type: functional; procedure, shortened: as §2
Rattus norvegicus [18] = assay: Effect on in vivo accumulation of 5-HTP was measured in rat corpus striatum at 50(umol/kg) dose; assay type: functional; procedure, shortened: as §1
Rattus norvegicus [19] = assay: Effect on in vivo accumulation of […] was measured in rat corpus striatum at 50(Micromol/kg) dose; assay type: functional; procedure, shortened: as §1
Rattus norvegicus [20] = assay: Effect on in vivo accumulation of dopamine(DA) was measured in rat limbic system at 43(Micromol/kg) dose; assay type: functional; procedure, shortened: as §2
Rattus norvegicus [21] = assay: Effect on in vivo accumulation of DOPA was measured in rat corpus striatum at 43(Micromol/kg) dose; assay type: functional; procedure, shortened: as §1
Rattus norvegicus [22] = assay: Effect on in vivo accumulation of DOPA was measured in rat limbic system at 43(Micromol/kg) dose; assay type: functional; procedure, shortened: as §1
Rattus norvegicus [23] = assay: Effect on in vivo accumulation of 5-HTP was measured in rat corpus striatum at 43(umol/kg) dose; assay type: functional; procedure, shortened: as §1
Rattus norvegicus [24] = assay: Effect on in vivo accumulation of […] was measured in rat corpus striatum at 43(Micromol/kg) dose; assay type: functional; procedure, shortened: as §1
Rattus norvegicus [25] = assay: Effect on in vivo accumulation of 5-HTP was measured in rat limbic system at 43(Micromol/kg) dose; assay type: functional; procedure, shortened: as §1

SMILES	IC50 [1]	Activity (Rattus norvegicus [2])	Activity (Rattus norvegicus [3])	Activity (Rattus norvegicus [4])	Activity (Rattus norvegicus [5])	Activity (Rattus norvegicus [6])	Activity (Rattus norvegicus [7])	also measured
CCCN(CCC)[C@H]1Cc2c(O)cccc2C[C@H]1C (stereo in doubt; (+))	2.42 µM							
CCCN(CCC)[C@H]1Cc2c(O)cccc2C[C@@H]1C (stereo in doubt; (+))	0.0605 µM							
CCCN[C@H]1Cc2c(O)cccc2C[C@@H]1C (stereo in doubt; (+)-9)		426 ng/g	957 ng/g	1030 ng/g	<67.4 ng/g	4249 ng/g	125 ng/g	
CCCN[C@H]1Cc2c(O)cccc2C[C@H]1C (stereo in doubt; (+)-13)		<271 ng/g	<525 ng/g	1186 ng/g	101 ng/g	5133 ng/g	140 ng/g	Activity (Rattus norvegicus [8]): 1292 ng/g; Activity (Rattus norvegicus [9]): 5924 ng/g; Activity (Rattus norvegicus [10]): 365 ng/g; Activity (Rattus norvegicus [11]): 1013 ng/g; Activity (Rattus norvegicus [12]): 131 ng/g; Activity (Rattus norvegicus [13]): 104 ng/g
CCCN(CCC)[C@H]1Cc2c(O)cccc2C[C@H]1C (stereo in doubt; (+)-15)	2.42 µM							Activity (Rattus norvegicus [14]): 197 ng/g; Activity (Rattus norvegicus [15]): 1157 ng/g; Activity (Rattus norvegicus [16]): <507 ng/g; Activity (Rattus norvegicus [17]): <609 ng/g; Activity (Rattus norvegicus [18]): 115 ng/g; Activity (Rattus norvegicus [19]): <2758 ng/g
CCCN(CCC)[C@H]1Cc2c(O)cccc2C[C@H]1C (stereo in doubt; (-))	0.486 µM							
CCCN(CCC)[C@H]1Cc2c(O)cccc2C[C@@H]1C (stereo in doubt; (-))	1.68 µM							
CCCN[C@H]1Cc2c(O)cccc2C[C@@H]1C (stereo in doubt; (-)-9)		<340 ng/g	978 ng/g	975 ng/g	105 ng/g	5588 ng/g	169 ng/g	
CCCN(CCC)[C@H]1Cc2c(O)cccc2C[C@@H]1C (stereo in doubt; (-)-11)	1.68 µM							Activity (Rattus norvegicus [20]): <800 ng/g; Activity (Rattus norvegicus [21]): 1039 ng/g; Activity (Rattus norvegicus [22]): 381 ng/g; Activity (Rattus norvegicus [23]): 117 ng/g; Activity (Rattus norvegicus [24]): <4181 ng/g; Activity (Rattus norvegicus [25]): 136 ng/g
CCCN[C@H]1Cc2c(O)cccc2C[C@H]1C (stereo in doubt; (-)-13)		365 ng/g	932 ng/g	1148 ng/g	103 ng/g	5365 ng/g	151 ng/g	
